From ChEMBL document CHEMBL1817556, “Substituted lactam and cyclic azahemiacetals modulate Pseudomonas aeruginosa quorum sensing” (Bioorg Med Chem, 2011) come the findings set out here.

Test [1] addresses 3-(3-hydroxydecanoyloxy)decanoate synthase (Pseudomonas aeruginosa (strain ATCC 15692 / PAO1 / 1C / PRS 101 / LMG12228)) (UniProt Q51559). Nature of the test: Modulation of Pseudomonas aeruginosa lacZ-fused rhlA expressed in Escherichia coli DH5alpha co-expressing Ptac-rhlR assessed as C4-AHL-induced effect at 0.19 mM after 4 hrs by beta-galactosidase assay relative to control. Put shortly:
(§1)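 rhl reporter: E. coli DH5α carrying pECP61.5 (Ptac-rhlR, PrhlA-lacZ) was grown overnight in LB with ampicillin (100 μg/ml) only, then diluted to OD600 0.150. It was induced with 1 mM IPTG, and 2 μM C4-HSL plus compound or DMSO were added at OD600 1.0. Cultures were shaken 4 h at 37 °C. β-Galactosidase activity was read in Miller units as % of the solvent sample. Triplicates per biological replicate, at least two repeats; paired two-tailed t-test.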

Test [2] has as its target T1, Acyl-homoserine-lactone synthase (Pseudomonas aeruginosa (strain ATCC 15692 / PAO1 / 1C / PRS 101 / LMG12228)) (UniProt P33883).
T1 sequence (whole entry): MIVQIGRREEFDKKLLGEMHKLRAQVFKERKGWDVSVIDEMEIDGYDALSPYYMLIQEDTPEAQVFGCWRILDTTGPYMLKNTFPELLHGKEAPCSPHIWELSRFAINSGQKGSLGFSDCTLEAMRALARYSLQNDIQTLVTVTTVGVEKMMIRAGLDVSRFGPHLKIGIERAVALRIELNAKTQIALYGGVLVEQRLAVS
Nature of the test: Modulation of Pseudomonas aeruginosa lacZ-fused lasI expressed in Escherichia coli DH5alpha co-expressing pBAD-lasR assessed as 3-oxo-C12-AHL-induced effect at 0.19 mM after 3 hrs by beta-galactosidase assay relative to control. The gist of the method:
(§2)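 E. coli DH5α carrying pSC11 (PlasI-lacZ translational fusion) and pJN105L (PBAD-lasR) was grown overnight in LB with ampicillin (100 μg/ml) and gentamicin (15 μg/ml), then diluted to OD600 0.150. Arabinose (0.2% w/v), 3-oxo-C12-AHL (2 μM) and test compound or DMSO were added. Cultures were shaken 3 h at 37 °C. β-Galactosidase activity was read in Miller units and expressed as % of the solvent sample. Triplicates per biological replicate, repeated at least twice; paired two-tailed t-test.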

The target of test [3] is 3-(3-hydroxydecanoyloxy)decanoate synthase (Pseudomonas aeruginosa (strain ATCC 15692 / PAO1 / 1C / PRS 101 / LMG12228)) (UniProt Q51559). Nature of the test: Modulation of Pseudomonas aeruginosa lacZ-fused rhlA expressed in Escherichia coli DH5alpha co-expressing Ptac-rhlR assessed as C4-AHL-induced effect at 0.78 mM after 4 hrs by beta-galactosidase assay relative to control. The gist of the method: (§3)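 E. coli DH5α carrying pECP61.5 (Ptac-rhlR, PrhlA-lacZ), grown overnight in LB with ampicillin 100 μg/ml and diluted to OD600 0.150. At OD600 1.0, 1 mM IPTG, 2 μM C4-HSL and compound or DMSO were added. Cultures were shaken 4 h at 37 °C, then β-galactosidase was read in Miller units. Activity is % of solvent sample, from triplicates per biological replicate, with at least two repeats.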

Test [4] shares this target. Description: Modulation of Pseudomonas aeruginosa lacZ-fused rhlA expressed in Escherichia coli DH5alpha co-expressing Ptac-rhlR assessed as C4-AHL-induced effect at 0.39 mM after 4 hrs by beta-galactosidase assay relative to control. Put shortly:
as §1

Test [5] concerns the target T1, Acyl-homoserine-lactone synthase (Pseudomonas aeruginosa (strain ATCC 15692 / PAO1 / 1C / PRS 101 / LMG12228)). Nature of the test: Modulation of Pseudomonas aeruginosa lacZ-fused lasI expressed in Escherichia coli DH5alpha co-expressing pBAD-lasR assessed as 3-oxo-C12-AHL-induced effect at 0.58 mM after 3 hrs by beta-galactosidase assay relative to control. The gist of the method:
as §2

For test [6] the target is unchanged. Description: Modulation of Pseudomonas aeruginosa lacZ-fused lasI expressed in Escherichia coli DH5alpha co-expressing pBAD-lasR assessed as 3-oxo-C12-AHL-induced effect at 0.39 mM after 3 hrs by beta-galactosidase assay relative to control. The gist of the method: as §2
The target of test [7] is 3-(3-hydroxydecanoyloxy)decanoate synthase (Pseudomonas aeruginosa (strain ATCC 15692 / PAO1 / 1C / PRS 101 / LMG12228)) (UniProt Q51559). Description: Modulation of Pseudomonas aeruginosa lacZ-fused rhlA expressed in Escherichia coli DH5alpha co-expressing Ptac-rhlR assessed as C4-AHL-induced effect at 0.58 mM after 4 hrs by beta-galactosidase assay relative to control. The gist of the method: as §3

For test [8], the target named is T1, Acyl-homoserine-lactone synthase (Pseudomonas aeruginosa (strain ATCC 15692 / PAO1 / 1C / PRS 101 / LMG12228)). Description: Modulation of Pseudomonas aeruginosa lacZ-fused lasI expressed in Escherichia coli DH5alpha co-expressing pBAD-lasR assessed as 3-oxo-C12-AHL-induced effect at 0.78 mM after 3 hrs by beta-galactosidase assay relative to control. Put shortly: as §2

In test [9] the target is 3-(3-hydroxydecanoyloxy)decanoate synthase (Pseudomonas aeruginosa (strain ATCC 15692 / PAO1 / 1C / PRS 101 / LMG12228)) (UniProt Q51559). Nature of the test: Modulation of Pseudomonas aeruginosa lacZ-fused rhlA expressed in Escherichia coli DH5alpha co-expressing Ptac-rhlR assessed as C4-AHL-induced effect at 0.46 mM after 4 hrs by beta-galactosidase assay relative to control. The gist of the method: as §1

For test [10] the target is unchanged. Nature of the test: Modulation of Pseudomonas aeruginosa lacZ-fused rhlA expressed in Escherichia coli DH5alpha co-expressing Ptac-rhlR assessed as C4-AHL-induced effect at 0.69 mM after 4 hrs by beta-galactosidase assay relative to control. Put shortly: as §3
Test [11] addresses T1, Acyl-homoserine-lactone synthase (Pseudomonas aeruginosa (strain ATCC 15692 / PAO1 / 1C / PRS 101 / LMG12228)). Nature of the test: Modulation of Pseudomonas aeruginosa lacZ-fused lasI expressed in Escherichia coli DH5alpha co-expressing pBAD-lasR assessed as 3-oxo-C12-AHL-induced effect at 0.92 mM after 3 hrs by beta-galactosidase assay relative to control. Put shortly: as §2

For test [12] the target is unchanged. Description: Modulation of Pseudomonas aeruginosa lacZ-fused lasI expressed in Escherichia coli DH5alpha co-expressing pBAD-lasR assessed as 3-oxo-C12-AHL-induced effect at 0.46 mM after 3 hrs by beta-galactosidase assay relative to control. Put shortly: as §2
The target in test [13] is 3-(3-hydroxydecanoyloxy)decanoate synthase (Pseudomonas aeruginosa (strain ATCC 15692 / PAO1 / 1C / PRS 101 / LMG12228)) (UniProt Q51559). Description: Modulation of Pseudomonas aeruginosa lacZ-fused rhlA expressed in Escherichia coli DH5alpha co-expressing Ptac-rhlR assessed as C4-AHL-induced effect at 0.23 mM after 4 hrs by beta-galactosidase assay relative to control. The gist of the method: as §1

In test [14] the target is T1, Acyl-homoserine-lactone synthase (Pseudomonas aeruginosa (strain ATCC 15692 / PAO1 / 1C / PRS 101 / LMG12228)). Nature of the test: Modulation of Pseudomonas aeruginosa lacZ-fused lasI expressed in Escherichia coli DH5alpha co-expressing pBAD-lasR assessed as 3-oxo-C12-AHL-induced effect at 0.23 mM after 3 hrs by beta-galactosidase assay relative to control. The gist of the method: as §2

For test [15] the target is unchanged. Description: Modulation of Pseudomonas aeruginosa lacZ-fused lasI expressed in Escherichia coli DH5alpha co-expressing pBAD-lasR assessed as 3-oxo-C12-AHL-induced effect at 0.69 mM after 3 hrs by beta-galactosidase assay relative to control. Put shortly: as §2
Test [16] addresses 3-(3-hydroxydecanoyloxy)decanoate synthase (Pseudomonas aeruginosa (strain ATCC 15692 / PAO1 / 1C / PRS 101 / LMG12228)) (UniProt Q51559). Description: Modulation of Pseudomonas aeruginosa lacZ-fused rhlA expressed in Escherichia coli DH5alpha co-expressing Ptac-rhlR assessed as C4-AHL-induced effect at 0.92 mM after 4 hrs by beta-galactosidase assay relative to control. Put shortly: as §3

Test [17] has the same target. Nature of the test: Modulation of Pseudomonas aeruginosa lacZ-fused rhlA expressed in Escherichia coli DH5alpha co-expressing Ptac-rhlR assessed as C4-AHL-induced effect at 0.35 mM after 4 hrs by beta-galactosidase assay relative to control. The gist of the method:
as §1

The target of test [18] is T1, Acyl-homoserine-lactone synthase (Pseudomonas aeruginosa (strain ATCC 15692 / PAO1 / 1C / PRS 101 / LMG12228)). Nature of the test: Modulation of Pseudomonas aeruginosa lacZ-fused lasI expressed in Escherichia coli DH5alpha co-expressing pBAD-lasR assessed as 3-oxo-C12-AHL-induced effect at 0.17 mM after 3 hrs by beta-galactosidase assay relative to control. Put shortly: as §2

For test [19], the target named is 3-(3-hydroxydecanoyloxy)decanoate synthase (Pseudomonas aeruginosa (strain ATCC 15692 / PAO1 / 1C / PRS 101 / LMG12228)) (UniProt Q51559). Description: Modulation of Pseudomonas aeruginosa lacZ-fused rhlA expressed in Escherichia coli DH5alpha co-expressing Ptac-rhlR assessed as C4-AHL-induced effect at 0.17 mM after 4 hrs by beta-galactosidase assay relative to control. Put shortly: as §1

For test [20] the target is unchanged. Nature of the test: Modulation of Pseudomonas aeruginosa lacZ-fused rhlA expressed in Escherichia coli DH5alpha co-expressing Ptac-rhlR assessed as C4-AHL-induced effect at 0.52 mM after 4 hrs by beta-galactosidase assay relative to control. Put shortly:
as §1

Test [21] addresses T1, Acyl-homoserine-lactone synthase (Pseudomonas aeruginosa (strain ATCC 15692 / PAO1 / 1C / PRS 101 / LMG12228)). Description: Modulation of Pseudomonas aeruginosa lacZ-fused lasI expressed in Escherichia coli DH5alpha co-expressing pBAD-lasR assessed as 3-oxo-C12-AHL-induced effect at 0.35 mM after 3 hrs by beta-galactosidase assay relative to control. Put shortly: as §2

Test [22] has the same target. Nature of the test: Modulation of Pseudomonas aeruginosa lacZ-fused lasI expressed in Escherichia coli DH5alpha co-expressing pBAD-lasR assessed as 3-oxo-C12-AHL-induced effect at 0.52 mM after 3 hrs by beta-galactosidase assay relative to control. Put shortly: as §2

Regarding `CCCCCCCCCSC[C@@H]1CCC(=O)N1`, the Activity in test [1] amounted to 95%; in [2], 72%; in [3] it was 137%; in test [4] it was 115%; in [5], 18%; in [6] it was 26%. Further, the figures for the Activity in test [7] and in [8] were 108% and 6%, respectively.

Consider `CCCCCCSC[C@@H]1CCC(O)N1` (mixture of isomers), for which the Activity in [9] amounted to 0.2%; in test [10], 0%; in test [11] it was 0%; in test [12] it was 0%; in test [13] it was 26%; in test [14], 109%. The Activity in test [15] and in [16] was 0% throughout.

On to `CCCCCCCCCSC[C@H]1NC(=O)[C@H](O)[C@@H]1O`, for which the Activity was found to be 117% in test [17]; 93% in test [18]; 106% in test [19]; 115% in test [20]; 87% in [21]; 135% in test [10]. For the same compound, the Activity in test [22] stood at 80%; in [15] it was 63%.
